Reference: ChEMBL document CHEMBL5303300, “EUbOPEN Chemogenomics Library - Multiplex” (2023)
“And” between values parts separate entries of the source, which are not always exact repeats. Identical values can stand only once.

Tested on: HEK-293T
Assay: Multiplex assay against HEK293T
Assay type: toxicity, cell-based
Details: human, number of replicates 2
Procedure, shortened: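 Hoechst33342, BioTracker Green Microtubule Cytoskeleton Dye, MitoTracker Red and Annexin V Alexa Fluor 680 were added to live cells at seeding, and imaging on a CQ1 microscope at 37°C and 5% CO2 followed compound addition. Gating by CellPathfinder machine learning separated cells into Hoechst high-intensity objects or normal cells, then normal cells into healthy, pyknosed or fragmented nuclei, then pyknosed cells into mitotic or apoptotic. Per cents of healthy-nucleus cells are reported for the tubulin, mitochondrial-mass and membrane-permeability phenotypes.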

[1] = 12 h, 1 µM, compound concentration 1 uM
[2] = 12 h, 10 µM, compound concentration 10 uM
[3] = 24 h, 1 µM, compound concentration 1 uM
[4] = 24 h, 10 µM, compound concentration 10 uM
[5] = 48 h, 1 µM, compound concentration 1 uM
[6] = 48 h, 10 µM, compound concentration 10 uM

Cc1cccc(S(=O)(=O)N(C)[C@H](C)CCN2CCC(C)CC2)c1.Cl
Population Apoptotic (%) [1]: 51% and 50%
Population Fragmented Nuclei (%) [1]: 4% and 1%
Population Healthy Nuclei (%) [1]: 81% and 80%
Population Hoechst High Intensity Objects (%) [1]: 5% and 6%
Population Membrane Permeable-Phenotype (%) [1]: 4% and 6%
Population Mitochondria Different-Phenotype (%) [1]: 16%
Population Mitotic Cells (%) [1]: 48% and 50%
Population Normal (%) [1]: 94% and 93%
Population Pyknosed Nuclei (%) [1]: 13% and 17%
Population Tubulin-Different-Phenotype (%) [1]: 61% and 51%
Total Cell Count [1]: 635 and 449
Population Apoptotic (%) [2]: 52% and 62%
Population Fragmented Nuclei (%) [2]: 4% and 3%
Population Healthy Nuclei (%) [2]: 81% and 74%
Population Hoechst High Intensity Objects (%) [2]: 7% and 9%
Population Membrane Permeable-Phenotype (%) [2]: 3% and 4%
Population Mitochondria Different-Phenotype (%) [2]: 24% and 29%
Population Mitotic Cells (%) [2]: 47% and 37%
Population Normal (%) [2]: 92% and 90%
Population Pyknosed Nuclei (%) [2]: 14% and 22%
Population Tubulin-Different-Phenotype (%) [2]: 70% and 65%
Total Cell Count [2]: 550 and 400
Population Apoptotic (%) [3]: 45% and 63%
Population Fragmented Nuclei (%) [3]: 6% and 2%
Population Healthy Nuclei (%) [3]: 85% and 82%
Population Hoechst High Intensity Objects (%) [3]: 6% and 9%
Population Membrane Permeable-Phenotype (%) [3]: 4%
Population Mitochondria Different-Phenotype (%) [3]: 7% and 10%
Population Mitotic Cells (%) [3]: 54% and 36%
Population Normal (%) [3]: 93% and 90%
Population Pyknosed Nuclei (%) [3]: 8% and 15%
Population Tubulin-Different-Phenotype (%) [3]: 36% and 37%
Total Cell Count [3]: 943 and 563
Population Apoptotic (%) [4]: 64% and 54%
Population Fragmented Nuclei (%) [4]: 4% and 3%
Population Healthy Nuclei (%) [4]: 79% and 83%
Population Hoechst High Intensity Objects (%) [4]: 9% and 6%
Population Membrane Permeable-Phenotype (%) [4]: 4% and 3%
Population Mitochondria Different-Phenotype (%) [4]: 15% and 9%
Population Mitotic Cells (%) [4]: 35% and 45%
Population Normal (%) [4]: 90% and 93%
Population Pyknosed Nuclei (%) [4]: 16% and 12%
Population Tubulin-Different-Phenotype (%) [4]: 50% and 49%
Total Cell Count [4]: 552 and 801
Population Apoptotic (%) [5]: 15% and 36%
Population Fragmented Nuclei (%) [5]: 10% and 7%
Population Healthy Nuclei (%) [5]: 84% and 86%
Population Hoechst High Intensity Objects (%) [5]: 8% and 6%
Population Membrane Permeable-Phenotype (%) [5]: 5% and 3%
Population Mitochondria Different-Phenotype (%) [5]: 0% and 3%
Population Mitotic Cells (%) [5]: 85% and 63%
Population Normal (%) [5]: 91% and 93%
Population Pyknosed Nuclei (%) [5]: 4% and 5%
Population Tubulin-Different-Phenotype (%) [5]: 16% and 20%
Total Cell Count [5]: 2361 and 1220
Population Apoptotic (%) [6]: 39% and 41%
Population Fragmented Nuclei (%) [6]: 11% and 10%
Population Healthy Nuclei (%) [6]: 83%
Population Hoechst High Intensity Objects (%) [6]: 9% and 8%
Population Membrane Permeable-Phenotype (%) [6]: 7%
Population Mitochondria Different-Phenotype (%) [6]: 1% and 3%
Population Mitotic Cells (%) [6]: 60% and 58%
Population Normal (%) [6]: 90% and 91%
Population Pyknosed Nuclei (%) [6]: 5%
Population Tubulin-Different-Phenotype (%) [6]: 27%
Total Cell Count [6]: 1730 and 1106

CN1CCc2cc(Cl)c(O)cc2[C@@H](c2ccccc2)C1.Cl
Population Apoptotic (%) [1]: 48% and 46%
Population Fragmented Nuclei (%) [1]: 3% and 4%
Population Healthy Nuclei (%) [1]: 84% and 85%
Population Hoechst High Intensity Objects (%) [1]: 7% and 5%
Population Membrane Permeable-Phenotype (%) [1]: 5% and 3%
Population Mitochondria Different-Phenotype (%) [1]: 23% and 12%
Population Mitotic Cells (%) [1]: 51% and 53%
Population Normal (%) [1]: 92% and 94%
Population Pyknosed Nuclei (%) [1]: 12% and 10%
Population Tubulin-Different-Phenotype (%) [1]: 50% and 47%
Total Cell Count [1]: 505 and 645
Population Apoptotic (%) [2]: 40% and 55%
Population Fragmented Nuclei (%) [2]: 4%
Population Healthy Nuclei (%) [2]: 87% and 85%
Population Hoechst High Intensity Objects (%) [2]: 6% and 8%
Population Membrane Permeable-Phenotype (%) [2]: 3% and 4%
Population Mitochondria Different-Phenotype (%) [2]: 11%
Population Mitotic Cells (%) [2]: 59% and 45%
Population Normal (%) [2]: 93% and 91%
Population Pyknosed Nuclei (%) [2]: 8% and 9%
Population Tubulin-Different-Phenotype (%) [2]: 54% and 52%
Total Cell Count [2]: 819 and 669
Population Apoptotic (%) [3]: 47% and 31%
Population Fragmented Nuclei (%) [3]: 6% and 5%
Population Healthy Nuclei (%) [3]: 83% and 88%
Population Hoechst High Intensity Objects (%) [3]: 7%
Population Membrane Permeable-Phenotype (%) [3]: 1% and 3%
Population Mitochondria Different-Phenotype (%) [3]: 8% and 3%
Population Mitotic Cells (%) [3]: 52% and 68%
Population Normal (%) [3]: 92%
Population Pyknosed Nuclei (%) [3]: 9% and 6%
Population Tubulin-Different-Phenotype (%) [3]: 25% and 24%
Total Cell Count [3]: 778 and 975
Population Apoptotic (%) [4]: 38% and 37%
Population Fragmented Nuclei (%) [4]: 7% and 8%
Population Healthy Nuclei (%) [4]: 88% and 87%
Population Hoechst High Intensity Objects (%) [4]: 8% and 7%
Population Membrane Permeable-Phenotype (%) [4]: 5% and 4%
Population Mitochondria Different-Phenotype (%) [4]: 3%
Population Mitotic Cells (%) [4]: 61% and 62%
Population Normal (%) [4]: 91% and 92%
Population Pyknosed Nuclei (%) [4]: 4%
Population Tubulin-Different-Phenotype (%) [4]: 35% and 38%
Total Cell Count [4]: 1332 and 988
Population Apoptotic (%) [5]: 10% and 5%
Population Fragmented Nuclei (%) [5]: 10% and 11%
Population Healthy Nuclei (%) [5]: 85% and 84%
Population Hoechst High Intensity Objects (%) [5]: 8% and 9%
Population Membrane Permeable-Phenotype (%) [5]: 3% and 6%
Population Mitochondria Different-Phenotype (%) [5]: 1% and 0%
Population Mitotic Cells (%) [5]: 89% and 94%
Population Normal (%) [5]: 91% and 90%
Population Pyknosed Nuclei (%) [5]: 3%
Population Tubulin-Different-Phenotype (%) [5]: 10% and 14%
Total Cell Count [5]: 1964 and 2487
Population Apoptotic (%) [6]: 6% and 16%
Population Fragmented Nuclei (%) [6]: 22% and 20%
Population Healthy Nuclei (%) [6]: 75% and 77%
Population Hoechst High Intensity Objects (%) [6]: 9% and 10%
Population Membrane Permeable-Phenotype (%) [6]: 10%
Population Mitochondria Different-Phenotype (%) [6]: 0%
Population Mitotic Cells (%) [6]: 93% and 83%
Population Normal (%) [6]: 90% and 89%
Population Pyknosed Nuclei (%) [6]: 2%
Population Tubulin-Different-Phenotype (%) [6]: 20% and 21%
Total Cell Count [6]: 3504 and 2430

COc1nc2ccc([C@@](O)(c3ccc(Cl)cc3)c3cncn3C)cc2c(Cl)c1Cc1ccc(-n2cccn2)cc1 [JNJ-53721590]
Population Apoptotic (%) [1]: 43% and 52%
Population Fragmented Nuclei (%) [1]: 4% and 2%
Population Healthy Nuclei (%) [1]: 81%
Population Hoechst High Intensity Objects (%) [1]: 7%
Population Membrane Permeable-Phenotype (%) [1]: 4% and 5%
Population Mitochondria Different-Phenotype (%) [1]: 26%
Population Mitotic Cells (%) [1]: 56% and 47%
Population Normal (%) [1]: 92%
Population Pyknosed Nuclei (%) [1]: 13% and 15%
Population Tubulin-Different-Phenotype (%) [1]: 74% and 70%
Total Cell Count [1]: 675 and 403
Population Apoptotic (%) [2]: 41% and 64%
Population Fragmented Nuclei (%) [2]: 2%
Population Healthy Nuclei (%) [2]: 88%
Population Hoechst High Intensity Objects (%) [2]: 6%
Population Membrane Permeable-Phenotype (%) [2]: 21% and 12%
Population Mitochondria Different-Phenotype (%) [2]: 24%
Population Mitotic Cells (%) [2]: 58% and 35%
Population Normal (%) [2]: 93%
Population Pyknosed Nuclei (%) [2]: 9% and 8%
Population Tubulin-Different-Phenotype (%) [2]: 94%
Total Cell Count [2]: 831 and 720
Population Apoptotic (%) [3]: 42% and 54%
Population Fragmented Nuclei (%) [3]: 6% and 3%
Population Healthy Nuclei (%) [3]: 84% and 87%
Population Hoechst High Intensity Objects (%) [3]: 8% and 7%
Population Membrane Permeable-Phenotype (%) [3]: 4% and 1%
Population Mitochondria Different-Phenotype (%) [3]: 11% and 15%
Population Mitotic Cells (%) [3]: 57% and 45%
Population Normal (%) [3]: 91% and 92%
Population Pyknosed Nuclei (%) [3]: 8%
Population Tubulin-Different-Phenotype (%) [3]: 57% and 53%
Total Cell Count [3]: 1025 and 592
Population Apoptotic (%) [4]: 37% and 57%
Population Fragmented Nuclei (%) [4]: 2% and 1%
Population Healthy Nuclei (%) [4]: 87% and 84%
Population Hoechst High Intensity Objects (%) [4]: 5% and 8%
Population Membrane Permeable-Phenotype (%) [4]: 16% and 11%
Population Mitochondria Different-Phenotype (%) [4]: 19% and 23%
Population Mitotic Cells (%) [4]: 62% and 42%
Population Normal (%) [4]: 94% and 91%
Population Pyknosed Nuclei (%) [4]: 9% and 13%
Population Tubulin-Different-Phenotype (%) [4]: 95% and 96%
Total Cell Count [4]: 856 and 731
Population Apoptotic (%) [5]: 18% and 38%
Population Fragmented Nuclei (%) [5]: 10% and 8%
Population Healthy Nuclei (%) [5]: 86% and 85%
Population Hoechst High Intensity Objects (%) [5]: 8% and 11%
Population Membrane Permeable-Phenotype (%) [5]: 5% and 2%
Population Mitochondria Different-Phenotype (%) [5]: 2% and 7%
Population Mitotic Cells (%) [5]: 81% and 61%
Population Normal (%) [5]: 91% and 88%
Population Pyknosed Nuclei (%) [5]: 3% and 6%
Population Tubulin-Different-Phenotype (%) [5]: 37% and 39%
Total Cell Count [5]: 2031 and 1111
Population Apoptotic (%) [6]: 40% and 52%
Population Fragmented Nuclei (%) [6]: 5% and 6%
Population Healthy Nuclei (%) [6]: 90% and 87%
Population Hoechst High Intensity Objects (%) [6]: 10% and 12%
Population Membrane Permeable-Phenotype (%) [6]: 28% and 21%
Population Mitochondria Different-Phenotype (%) [6]: 3% and 4%
Population Mitotic Cells (%) [6]: 60% and 47%
Population Normal (%) [6]: 89% and 87%
Population Pyknosed Nuclei (%) [6]: 4% and 5%
Population Tubulin-Different-Phenotype (%) [6]: 93% and 95%
Total Cell Count [6]: 993 and 855
